Assay results of several laboratories.
Each line is one published result; the experiments were not run side by side.
JAK2 JH1: Tyrosine-protein kinase JAK2, JH1 (JAK2, Homo sapiens, UniProt O60674)
JAK2: Tyrosine-protein kinase JAK2 (JAK2, Homo sapiens, UniProt O60674)

| SMILES | target | read-out | mode | method | concentration | endpoint | result |
| --- | --- | --- | --- | --- | --- | --- | --- |
| COc1cccc(CNC(=O)c2nc3scc(COCc4ccc(C(=O)O)cc4)c3c(=O)[nH]2)c1 | JAK2 JH1 | cell-free assay |  | competition with immobilised ligand | 1 µM | remaining binding | 100% |
| CCCS(=O)(=O)Nc1ccc(F)c(C(=O)c2c[nH]c3ncc(-c4ccc(Cl)cc4)cc23)c1F | JAK2 | enzyme activity | inhibitor |  | 1 µM | inhibition | < 10% |
| COc1cc2ncnc(Nc3ccc(Oc4ccccc4)c(C)c3C)c2cc1OC | JAK2 JH1 | enzyme activity | inhibitor |  | 1 µM | inhibition | -2% |
| Cc1nn(CC(F)(F)F)cc1Nc1nccc(NCc2ccc(S(N)(=O)=O)cc2)n1 | JAK2 | enzyme activity | inhibitor | radiometric | 1 µM | remaining activity | 95% |
| COc1cc(Nc2cnc(C#N)c(O[C@H](C)CN(C)C)n2)ncc1-c1cnn(C)c1 | JAK2 | enzyme activity | inhibitor | radiometric | 1 µM | remaining activity | 71% |
| O=C(NCCCNc1nc(Nc2cccc(NC(=O)N3CCCC3)c2)ncc1I)c1cccs1 | JAK2 | enzyme activity | inhibitor | radiometric | 1 µM | remaining activity | 6% |
| CCS(=O)(=O)c1cc2cc(C[C@@](O)(CC(C)(C)c3ccc(F)cc3C(N)=O)C(F)(F)F)[nH]c2cn1 | JAK2 JH1 | cell-free assay |  | competition with immobilised ligand | 1 µM | remaining binding | 100% |
| O=C(CSc1nc2nccnc2c(=O)n1CCc1ccccc1)Nc1nccs1 | JAK2 | enzyme activity | inhibitor |  | 10 µM | inhibition | -4% |
| O=C(NCCCNc1ccnc(Nc2cccc(NC(=O)N3CCCC3)c2)n1)C1CCC1 | JAK2 | enzyme activity | inhibitor | radiometric | 1 µM | remaining activity | 88% |
| CC(C)(C)c1nc2c3cc[nH]c(=O)c3c3cc(F)ccc3c2[nH]1 | JAK2 | cell-free assay |  |  | 0.5 µM | remaining signal | 1.37% |
| Cc1nn(CC(F)(F)F)cc1Nc1nccc(NCCCNC(=O)C2CCC2)n1 | JAK2 | enzyme activity | inhibitor | radiometric | 1 µM | remaining activity | 114% |
| Cc1ccc(NC(=O)c2ccc(C)c(C(F)(F)F)c2)cc1C#Cc1nn(C2CCC(O)CC2)c2ncnc(N)c12 (stereo not shown) | JAK2 | cell-free assay |  |  | 10 µM | remaining signal | 64% |
| CC(=O)N1CCC(c2ccc(C(=O)NC(=N)N)cc2C(F)(F)F)CC1 | JAK2 JH1 | cell-free assay |  | competition with immobilised ligand | 1 µM | remaining binding | 100% |
| CCOc1cc(-c2nncn2C)ccc1Nc1ncc2cc(C)nc(NCC(C)(C)C)c2n1 | JAK2 | enzyme activity | inhibitor | FRET | 1 µM | inhibition | < 15% |
| Cc1ccc(C(=O)NCc2ccsc2)cc1C#Cc1cn(C(C)C)c2ncnc(N)c12 | JAK2 | enzyme activity | inhibitor |  | 1 µM | activity vs control | 100% |
| O=C(NCCCC1CCCCC1)c1ccc(CNC(=O)c2cnn(-c3ccccc3)c2C(F)(F)F)cc1 | JAK2 JH1 | cell-free assay |  | competition with immobilised ligand | 0.1 µM | remaining binding | 100% |
| c1cnn2ncc(-c3ccnc(N4CCC45COC5)n3)c2c1 | JAK2 JH1 | cell-free assay |  |  | 1 µM | remaining signal | 74% |
| Cn1cc(Cl)c2c(Oc3c(F)cc(Nc4cc(Cl)nc(N)n4)cc3F)ccnc21 | JAK2 JH1 | cell-free assay |  | competition with immobilised ligand | 0.1 µM | remaining binding | 72% |
| Cc1ccc(NC(=O)c2ccc(CN3CCN(C)CC3)cc2)cc1Nc1nc(-c2cccnc2)cs1 | JAK2 | cell-free assay |  |  | 0.5 µM | remaining signal | 96.3% |
